≈ marks a conversion by molar mass, not a printed value.
Columns and labels:
HCT-116 [1] = test: Antiproliferative activity against human HCT116 cells after 48 hrs by MTT assay; type: functional, cell-based; conditions: HCT-116, 48 h
How it was run: (§1)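 Cells were seeded at 5×10^5 cells/mL overnight and exposed to graded compound concentrations for 48 h. MTT (5 mg/mL stock) was added for 4 h at 37 °C, and formazan was dissolved in DMSO. Absorbance was read at 570 nm. IC₅₀ was fitted from the curves; values are mean ± SD, n = 3.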

PANC-1 [2] = test: Antiproliferative activity against human PANC1 cells after 48 hrs by MTT assay; type: functional, cell-based; conditions: PANC-1, 48 h; how it was run: as §1
BXPC-3 = test: Antiproliferative activity against human BxPC3 cells after 48 hrs by MTT assay; type: functional, cell-based; conditions: BXPC-3, 48 h; how it was run: as §1
MDA-MB-231 = test: Antiproliferative activity against human MDA-MB-231 cells after 48 hrs by MTT assay; type: functional, cell-based; conditions: MDA-MB-231, 48 h; how it was run: as §1
HCT-116 [3] = test: Antiproliferative activity against p53-deficient human HCT116 cells after 48 hrs by MTT assay; type: functional, cell-based; conditions: HCT-116, 48 h; how it was run: as §1
MCF7 = test: Antiproliferative activity against human MCF7 cells after 48 hrs by MTT assay; type: functional, cell-based; conditions: MCF7, 48 h; how it was run: as §1
A549 = test: Antiproliferative activity against human A549 cells after 48 hrs by MTT assay; type: functional, cell-based; conditions: A549, 48 h; how it was run: as §1
PANC-1 [4] = test: Antitumor activity against human PANC1 cells xenografted in nude mouse assessed as inhibition of tumor weight at 10 mg/kg administered every 2 days for 21 days relative to vehicle-treated control; type: functional
[5] = Distribution co-efficient, log D of the compound at pH 7.4; type: physicochemical; conditions: buffer
How it was run: (§2)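 Intrinsic aqueous solubility and log D at pH 7.4 were measured on a pION Gemini Profiler.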

[6] = Effective permeability of the compound at pH 7.4 by PAMPA; type: ADME; conditions: read-out: Peff
How it was run: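 Effective permeability was measured by double-sink PAMPA on a pION PAMPA Explorer.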

[7] = Intrinsic aqueous solubility of the compound; type: physicochemical; conditions: read-out: Intrinsic_solubility; how it was run: as §2

| SMILES | IC50 (HCT-116 [1]) [µM] | IC50 (PANC-1 [2]) [µM] | IC50 (BXPC-3) [µM] | IC50 (MDA-MB-231) [µM] | IC50 (HCT-116 [3]) [µM] | IC50 (MCF7) [µM] | IC50 (A549) [µM] | logD [5] | Papp [6] [×10⁻⁶ cm/s] | solubility [7] [µg/mL] | inhibition in vivo at 10 mg/kg (PANC-1 [4]) [%] |
| --- | --- | --- | --- | --- | --- | --- | --- | --- | --- | --- | --- |
| CCN(CC)CCNC(=O)c1sc2ccc(N(Cc3ccc(Br)cc3)S(=O)(=O)c3ccc(Br)cc3)cc2c1C | 10.9 | 7.65 | 7.88 | – | – | – | – | – | – | – | – |
| Cc1c(C(=O)N2CCNC(=O)C2)oc2ccc(N(Cc3ccc(Br)cc3)S(=O)(=O)c3ccc(Br)cc3)cc12 | 7.88 | > 40 | > 40 | > 40 | 21.9 | > 40 | > 40 | – | – | – | – |
| CNCCNC(=O)c1oc2ccc(N(Cc3ccc(Br)cc3)S(=O)(=O)c3ccc(Br)cc3)cc2c1C | 2.44 | 2.49 | 5.13 | 7.96 | 2.37 | 4.37 | 3.08 | – | – | – | – |
| COc1cccc2c1C(=O)c1c(O)c3c(c(O)c1C2=O)C[C@@](O)(C(=O)CO)C[C@@H]3O[C@H]1C[C@H](N)[C@H](O)[C@H](C)O1 [DOXORUBICIN] | – | 0.41 | 0.56 | 0.49 | – | – | – | – | – | – | 71.9 |
| Cc1c(C(=O)NCCN(C(C)C)C(C)C)oc2ccc(N(Cc3ccc(Br)cc3)S(=O)(=O)c3ccc(Br)cc3)cc12 | 10.4 | 6.25 | 28.3 | 9.44 | 3.11 | 10.9 | 5.5 | – | – | – | – |
| CCN(CC)CCNC(=O)c1oc2ccc(N(Cc3ccc(Br)cc3)S(=O)(=O)c3ccc(Br)cc3)cc2c1C | 2.39 | 1.52 | 1.08 | 3.73 | 1.66 | 2.84 | 2.98 | 2.53 | 2.54 | 21 (≈ 31 µM) | – |
| Cc1c(C(=O)NCCN(C)C)oc2ccc(N(Cc3ccc(Br)cc3)S(=O)(=O)c3ccc(Br)cc3)cc12 | 3.64 | 5.94 | 4.79 | 8.24 | 1.2 | 3.66 | 5.4 | – | – | – | – |
| Cc1c(C(=O)NCCN(C)C)sc2ccc(N(Cc3ccc(Br)cc3)S(=O)(=O)c3ccc(Br)cc3)cc12 | 9.8 | 7.89 | 9 | – | – | – | – | – | – | – | – |
| Cc1c(C(=O)NCCc2ccccn2)oc2ccc(N(Cc3ccc(Br)cc3)S(=O)(=O)c3ccc(Br)cc3)cc12 | > 40 | > 40 | > 40 | > 40 | > 40 | > 40 | > 40 | – | – | – | – |
| Cc1c(C(=O)NCCc2ccc(S(N)(=O)=O)cc2)oc2ccc(N(Cc3ccc(Br)cc3)S(=O)(=O)c3ccc(Br)cc3)cc12 | 5.59 | > 40 | > 40 | > 40 | 19.2 | > 40 | > 40 | – | – | – | – |
| CC(=O)NCCNC(=O)c1oc2ccc(N(Cc3ccc(Br)cc3)S(=O)(=O)c3ccc(Br)cc3)cc2c1C | 12.2 | 34.8 | > 40 | > 40 | 20.4 | 21.3 | > 40 | – | – | – | – |
| Cc1c(C(=O)NCCNc2ccccc2)oc2ccc(N(Cc3ccc(Br)cc3)S(=O)(=O)c3ccc(Br)cc3)cc12 | > 40 | > 40 | > 40 | > 40 | > 40 | > 40 | > 40 | – | – | – | – |
| Cc1c(C(=O)NCCCN(C)C)oc2ccc(N(Cc3ccc(Br)cc3)S(=O)(=O)c3ccc(Br)cc3)cc12 | 3.07 | 2.3 | 2.02 | 6.68 | 3.73 | 3.71 | 4.31 | – | – | – | – |
| Cc1c(C(=O)N2CCOCC2)oc2ccc(N(Cc3ccc(Br)cc3)S(=O)(=O)c3ccc(Br)cc3)cc12 | 22.1 | 23.8 | 29.1 | 25.1 | 26.4 | 15.4 | 19.1 | – | – | – | – |
| Cc1ccc(NC(=O)c2oc3ccc(N(Cc4ccc(Br)cc4)S(=O)(=O)c4ccc(Br)cc4)cc3c2C)nc1 | > 40 | > 40 | > 40 | > 40 | > 40 | > 40 | > 40 | – | – | – | – |
| CN(C)CCNC(=O)c1nc2cc(N(Cc3ccc(Br)cc3)S(=O)(=O)c3ccc(Br)cc3)ccc2o1 | 14.3 | 13.6 | 13.7 | – | – | – | – | – | – | – | – |
| CCN(CC)CCNC(=O)c1nc2cc(N(Cc3ccc(Br)cc3)S(=O)(=O)c3ccc(Br)cc3)ccc2o1 | 14.3 | 12.6 | 16.3 | – | – | – | – | – | – | – | – |
| Cc1c(C(=O)OCCCN(C)C)oc2ccc(N(Cc3ccc(Br)cc3)S(=O)(=O)c3ccc(Br)cc3)cc12 | 11.2 | 24.6 | 24.2 | 28.6 | 7.05 | 39.7 | > 40 | – | – | – | – |
| Cc1c(C(=O)NCC(O)CO)oc2ccc(N(Cc3ccc(Br)cc3)S(=O)(=O)c3ccc(Br)cc3)cc12 (stereo not drawn) | 27.8 | 29.3 | 27.6 | 16.5 | 11.5 | 36.5 | 30.5 | – | – | – | – |
| Cc1c(C(=O)NCCS(C)(=O)=O)oc2ccc(N(Cc3ccc(Br)cc3)S(=O)(=O)c3ccc(Br)cc3)cc12 | > 40 | > 40 | > 40 | > 40 | > 40 | > 40 | > 40 | – | – | – | – |

Now from value to compound, other results behind:

| IC50 (HCT-116 [1]) [µM] | IC50 (PANC-1 [2]) [µM] | IC50 (BXPC-3) [µM] | IC50 (MDA-MB-231) [µM] | IC50 (HCT-116 [3]) [µM] | IC50 (MCF7) [µM] | IC50 (A549) [µM] | logD [5] | Papp [6] [×10⁻⁶ cm/s] | solubility [7] [µg/mL] | SMILES | inhibition in vivo at 10 mg/kg (PANC-1 [4]) [%] |
| --- | --- | --- | --- | --- | --- | --- | --- | --- | --- | --- | --- |
| 15.8 | 10.5 | 17.4 | – | – | – | – | – | – | – | CCN(CC)CCNC(=O)c1[nH]c2ccc(N(Cc3ccc(Br)cc3)S(=O)(=O)c3ccc(Br)cc3)cc2c1C | – |
| 3 | 8.38 | 19.6 | 9.04 | 3.3 | 9.72 | 8.68 | – | – | – | Cc1c(C(=O)N2CCNCC2)oc2ccc(N(Cc3ccc(Br)cc3)S(=O)(=O)c3ccc(Br)cc3)cc12 | – |
| 2.67 | 2.78 | 2.36 | 8.17 | 2.29 | 5.44 | 5.29 | – | – | – | Cc1c(C(=O)NCCN2CCCC2)oc2ccc(N(Cc3ccc(Br)cc3)S(=O)(=O)c3ccc(Br)cc3)cc12 | – |
| 10.5 | 32.1 | 27.2 | 23.5 | 13.3 | 17.2 | 21.4 | – | – | – | Cc1c(C(=O)NCCN2CCOCC2)oc2ccc(N(Cc3ccc(Br)cc3)S(=O)(=O)c3ccc(Br)cc3)cc12 | – |
| 8.55 | > 40 | > 40 | > 40 | 5.47 | > 40 | 22.3 | – | – | – | Cc1c(C(=O)N2CCN(C)CC2)oc2ccc(N(Cc3ccc(Br)cc3)S(=O)(=O)c3ccc(Br)cc3)cc12 | – |
| 7.32 | 5.91 | 10.2 | – | – | – | – | – | – | – | CN1CCC(NC(=O)c2nc3cc(N(Cc4ccc(Br)cc4)S(=O)(=O)c4ccc(Br)cc4)ccc3o2)CC1 | – |
| 23.1 | 26.2 | 16.6 | 19.4 | 28.3 | 32.8 | 33.7 | – | – | – | Cc1c(C(=O)N2CCCC(C)C2)oc2ccc(N(Cc3ccc(Br)cc3)S(=O)(=O)c3ccc(Br)cc3)cc12 (stereo not drawn) | – |
| 2.23 | 6.94 | 3.71 | 9.26 | 2.84 | 3.36 | 5.17 | – | – | – | Cc1c(C(=O)NCCN2CCCCC2)oc2ccc(N(Cc3ccc(Br)cc3)S(=O)(=O)c3ccc(Br)cc3)cc12 | – |
| 14.5 | 3.67 | 7.5 | – | – | – | – | – | – | – | Cc1c(C(=O)NC2CCN(C)CC2)[nH]c2ccc(N(Cc3ccc(Br)cc3)S(=O)(=O)c3ccc(Br)cc3)cc12 | – |
| 3.81 | 5.04 | 2.6 | 7.5 | 2.59 | 5.66 | 5.03 | – | – | – | Cc1c(C(=O)NCCN2CCN(C)CC2)oc2ccc(N(Cc3ccc(Br)cc3)S(=O)(=O)c3ccc(Br)cc3)cc12 | – |
| 16.6 | 11.2 | 6.98 | – | – | – | – | – | – | – | Cc1c(C(=O)NCCN(C)C)[nH]c2ccc(N(Cc3ccc(Br)cc3)S(=O)(=O)c3ccc(Br)cc3)cc12 | – |
| 10.1 | 5.2 | 7.1 | – | – | – | – | – | – | – | Cc1c(C(=O)NC2CCN(C)CC2)sc2ccc(N(Cc3ccc(Br)cc3)S(=O)(=O)c3ccc(Br)cc3)cc12 | – |

Reference: ChEMBL document CHEMBL4130343, “Design, synthesis, and evaluation of benzofuran derivatives as novel anti-pancreatic carcinoma agents via interfering the hypoxia environment by targeting HIF-1α pathway” (Eur J Med Chem, 2017)
